Measurements pooled from the literature.
Lines come from different studies, so protocols differ.
Cell line: HT-29
Observed: cell growth or viability

For `COc1ccc(C(=O)/C=C/c2cccc3ccccc23)cc1S(N)(=O)=O`, the inhibition was 140% (SRB; 10 µM).
The inhibition of `COc1ccc(-c2nc(NN=C3C(=O)Nc4ccccc43)c3ccccc3n2)cc1OC` is reported as 38.1% (30 µM).
With `COc1ccc2c(c1)/C(=N/NC(=O)c1cc3ccccc3[nH]1)C(=O)N2` the inhibition was 36.5% (30 µM).
With `COc1cc2ncnc(NN=C3C(=O)Nc4ccc(F)cc43)c2cc1OC` the inhibition was 13.2% (10 µM).
`COc1ccc(C(=O)/C=C/c2c(F)cccc2Cl)cc1S(N)(=O)=O` has an inhibition of 92% (SRB; 10 µM).
`O=C1Nc2ccccc2C1=NNc1nnc(Cc2ccccc2)c2ccccc12` has an inhibition of 87.6% (30 µM).
`COc1ccc(C2=Nn3c(NN=C4C(=O)Nc5ccc(OC)cc54)nnc3SC2)cc1` gave an inhibition of 24% (SRB; 10 µM).
`COc1ccc(C(=O)/C=C/c2ccc(Cl)c(Cl)c2)cc1S(N)(=O)=O` has an inhibition of 150% (SRB; 10 µM).
`O=C1Nc2ccc(Cl)cc2/C1=N/NC(=O)c1cc2ccccc2[nH]1` gave an inhibition of 29.4% (30 µM).
The inhibition of `COc1ccc(C2=Nn3c(NN=C4C(=O)Nc5ccc(Cl)cc54)nnc3SC2)cc1` is reported as 27% (SRB; 10 µM).
For `O=C1Nc2ccccc2/C1=N/NC(=O)c1cc2ccccc2[nH]1`, the inhibition was 75.4% (30 µM).
The inhibition of `COc1cc2ncnc(NN=C3C(=O)Nc4ccc(C)cc43)c2cc1OC` is reported as 49.3% (30 µM).
`CCN(CC)CCNC(=O)c1c(C)[nH]c(/C=C2\C(=O)Nc3ccc(F)cc32)c1C` has an inhibition of 59.5% (30 µM).
`COc1ccc(C(=O)/C=C/c2cccnc2)cc1S(N)(=O)=O` has an inhibition of 76% (SRB; 10 µM).
With `COc1ccc(-c2nc(NN=C3C(=O)Nc4ccc(F)cc43)c3ccccc3n2)cc1OC` the inhibition was 9.6% (30 µM).
`CN1C(=O)/C(=N\NC(=O)c2cc3ccccc3[nH]2)c2cc(F)ccc21` gave an inhibition of 91.3% (30 µM).
The inhibition of `COc1ccc(C(=O)/C=C/c2cccc(Cl)c2)cc1S(N)(=O)=O` is reported as 99% (SRB; 10 µM).
`O=C1Nc2ccc(F)cc2/C1=N/NC(=O)c1cc2ccccc2[nH]1` gave an inhibition of 13.9% (30 µM).
The inhibition of `Cn1c(=O)c(NN=C2C(=O)Nc3ccc(Br)cc32)nc2ccccc21` is reported as 49.4% (30 µM).
`O=C1Nc2ccc(Br)cc2/C1=N/NC(=O)c1cc2ccccc2[nH]1` gave an inhibition of 64.5% (30 µM).
For `COc1ccc(C(=O)/C=C/c2ccc3c(c2)OCCO3)cc1S(N)(=O)=O`, the inhibition was 67% (SRB; 10 µM).
